fluorescein = fluorescein: fluorescein label on the Lys side chain
Biological target: T1, EHD1-EH (Homo sapiens, UniProt Q9H4M9)
T1 sequence (Q9H4M9 444-532 limits assumed): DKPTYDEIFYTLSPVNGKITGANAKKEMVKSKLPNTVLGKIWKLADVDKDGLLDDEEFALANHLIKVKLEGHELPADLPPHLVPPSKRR
Experiment: Fluorescence polarization
Format: binding
Outline: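 Fluorescein-labelled peptide probes mixed with the EHD1 EH domain; binding read by fluorescence polarization. Buffer: 25 mM MOPS (pH 6.8), 1 mM CaCl2, 15 mM NaCl, 1.5% DMSO, 0.1% Tween 20.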

## -YAPAEEGK(Flu)- (cyclo(YAPAEEGK(fluorescein))) [cAPA^Flu]
Up to 67 μM EHD1-EH, 15 mM NaCl
  binding to EHD1-EH: No binding was observed

## -YNPFEAGK(Flu)- (cyclo(YNPFEAGK(fluorescein))) [cNPF5^Flu]
FP direct binding, reduced charge analogue relative to cNPF1^Flu
  loss of affinity: 3 fold
